Reference: ChEMBL document CHEMBL3259554, “Discovery, synthesis, and optimization of antimalarial 4(1H)-quinolone-3-diarylethers” (J Med Chem, 2014)
Calls of active or inactive are those of the source. The calls are words filed in the database; no cut-off is given here.

Assays:
Plasmodium falciparum [1] = assay: Antimalarial activity against atovaquone-resistant clinical isolate Plasmodium falciparum TM90-C2B infected in human red blood cells assessed as suppression of parasitemia after 72 hrs by SYBR Green I-based fluorescence method; assay type: functional, organism-based
Outline: (§1)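 Asynchronous parasites in human erythrocytes, RPMI-1640 with HEPES, hypoxanthine, glucose, glutamine, 0.5% Albumax II; 2% hematocrit, 0.2% initial parasitemia. Triplicate 2-fold dilutions from 1 μM (lower start if needed), 72 h at 37 °C under 5% O2/5% CO2/90% N2. SYBR Green I dye-detergent added, 1 h dark at room temperature, fluorescence read. EC50 averaged over at least three determinations.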

[2] = Antimalarial activity against multidrug-resistant Plasmodium falciparum Dd2 MRA-156 infected in human red blood cells assessed as suppression of parasitemia after 72 hrs by SYBR Green I-based fluorescence method; assay type: functional; outline: as §1
Plasmodium falciparum [3] = assay: Antimalarial activity against chloroquine-sensitive Plasmodium falciparum D6 MRA-285 infected in human red blood cells assessed as suppression of parasitemia after 72 hrs by SYBR Green I-based fluorescence method; assay type: functional, organism-based; settings: D6 MRA-285, 72 h; outline: as §1
HepG2 = assay: Cytotoxicity against human HepG2 cells after 24 hrs incubation by Alamar Blue assay; assay type: cell-based; settings: HepG2, 24 h
Outline: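 HepG2 cells grown in RPMI-1640 with 10% FBS and seeded at 2 × 10⁴ cells/well, attached overnight. Drug serially diluted from 10 mM DMSO stocks to 2.5 nM–10 μM and incubated 24–36 h. Medium then replaced and cells kept a further 24 h. Resazurin added (final 10 μM) for 3 h, fluorescence read at ex 560/em 590 nm. Run in triplicate; IC50 by nonlinear logistic regression.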

Plasmodium yoelii [4] = assay: Antimalarial activity against Plasmodium yoelii MR4 MRA-428 infected in mouse CF1 assessed as reduction on parasite burden administered through oral gavage once daily for 4 days; assay type: functional
Outline: (§2)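 P. yoelii-infected mice, randomly grouped in fours; dosing began day after inoculation (day 1), once daily by oral gavage in PEG-400 for four successive days; initial doses 0.1, 0.3, 1.0, 3.0, 10 mg/kg/day, range adjusted as needed. Day-5 Giemsa-smear parasitemia vs drug-free controls; ED50 derived graphically. Cure = parasite free 30 days after last dose; cure dose termed non-recrudescence dose.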

[5] = Inhibition of cytochrome bc1 complex isolated from trophozoite stage Plasmodium falciparum
Outline: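 P. falciparum mitochondrial preparation assayed for cytochrome c reductase at 35 °C in a stirred cuvette. Buffer: 100 μM decylubiquinol, 100 μM horse heart cytochrome c, 0.1 mg/mL dodecyl maltoside, 60 mM HEPES pH 7.4, 10 mM malonate, 1.0 mM EDTA, 2.0 mM KCN. Baseline subtracted from the initial rate; activity expressed as a fraction of uninhibited control.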

Plasmodium yoelii [6] = assay: Antimalarial activity against Plasmodium yoelii MR4 MRA-428 infected in mouse CF1 assessed as dose required to achieve cure measured as 30 days survival administered through oral gavage once daily for 4 days; assay type: functional; outline: as §2
[7] = Inhibition of human cytochrome bc1 complex derived from HEK293 cell mitochondria using 50 uM decylubiquinol as substrate
Outline: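 Mitochondria isolated from HEK-293 cells by Dounce homogenization and differential centrifugation, dispersed in 2 mg/mL dodecyl maltoside for 45 min on ice, then clarified. Baseline-subtracted initial rates expressed as a fraction of uninhibited control.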

Liver microsome [8] = assay: Metabolic stability in rat liver microsomes; assay type: ADME
Outline: (§3)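 Compound at 1 μM incubated at 37 °C with liver microsomes (0.4 mg protein/mL) in 0.1 M phosphate pH 7.4. Started with an NADPH-regenerating system plus MgCl₂ and quenched with cold acetonitrile at time points up to 60 min. Parent loss followed by LC-MS and fitted to first-order decay to give half-life and intrinsic clearance. E_H used liver blood flow of 20.7 (human) or 55.2 (rat) mL/min/kg.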

Liver microsome [9] = assay: Metabolic stability in human liver microsomes; assay type: ADME; outline: as §3
[10] = Selectivity ratio of IC50 for human cytochrome bc1 complex to EC50 for Plasmodium falciparum cytochrome bc1 complex
Plasmodium yoelii [11] = assay: Antimalarial activity against Plasmodium yoelii MR4 MRA-428 infected in mouse CF1 assessed as reduction on parasite burden at 64 mg/kg administered through oral gavage once daily for 4 days; assay type: functional, organism-based; parameters: dose 64 mg/kg
Outline: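 P. yoelii model in mice, randomized into groups of four. Oral gavage in PEG-400 once daily for four successive days, starting the day after inoculation. Giemsa-stained blood smears read microscopically on day 5. Parasite burden compared with drug-free controls. Animals parasite free 30 days after the last dose counted as cured.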

Structure (SMILES)	EC50 (Plasmodium falciparum [1]) [nM]	EC50 [2] [nM]	EC50 (Plasmodium falciparum [3]) [nM]	IC50 (HepG2) [nM]	ED50 (Plasmodium yoelii [4]; MR4 MRA-428, po, 96 h) [mg/kg/day]	IC50 [5] [nM]	NRD (Plasmodium yoelii [6])	IC50 [7] [nM]	Stability (Liver microsome [8])	Stability (Liver microsome [9])	ED90 (Plasmodium yoelii [4]; MR4 MRA-428, po, 96 h) [mg/kg/day]	EC50 [5] [nM]	Ratio IC50/EC50 [10]	Activity (Plasmodium yoelii [11])	ED50 (Plasmodium yoelii [4])
COc1cc2[nH]c(C)c(-c3cnc(Oc4ccc(OC(F)(F)F)cc4)nc3)c(=O)c2cc1Cl	> 2500	> 2500	> 2500	> 10000	–	–	–	–	–	–	–	–	–	–	–
Cc1[nH]c2ccc(F)cc2c(=O)c1-c1ccc(Oc2ccc(OC(F)(F)F)cc2)nc1	11	13	13	> 10000	–	–	–	–	–	–	–	–	–	–	–
Cc1[nH]c2ccccc2c(=O)c1-c1ccc(Oc2ccc(OC(F)(F)F)cc2)cc1	7.5	5.9	4.1	> 10000	0.1	8.9	3 mg/kg/day	1900	–	–	–	–	–	–	–
Cc1[nH]c2ccc(F)cc2c(=O)c1-c1ccc(Oc2ccc(OC(F)(F)F)cc2)cc1	1.7	2.4	1.5	> 10000	0.1	–	3 mg/kg/day	> 10000	Stable	Stable	–	–	–	–	–
COc1cc2[nH]c(C)c(-c3ccc(Oc4ccc(OC(F)(F)F)cc4)cc3)c(=O)c2cc1Cl	1.4	2.5	2.2	> 10000	0.02	–	0.3 mg/kg/day	> 10000	Stable	Stable	0.06	0.56	> 20000	–	–
COc1cc2[nH]c(C)c(-c3ccc(Oc4ccc(F)c(OC(F)(F)F)c4)cc3)c(=O)c2cc1Cl	0.3	0.5	0.4	> 10000	0.06	–	>3 mg/kg/day	–	–	–	–	–	–	–	–
O=C1C(O)=C([C@H]2CC[C@H](c3ccc(Cl)cc3)CC2)C(=O)c2ccccc21 [ATOVAQUONE]	7700	0.1	0.1	> 10000	–	2	–	410	–	–	–	–	–	–	–
COc1cc2[nH]c(C)c(-c3ccc(Oc4ccc(C(F)(F)F)cn4)cc3)c(=O)c2cc1Cl	4.1	6.8	8.1	> 10000	–	–	–	–	–	–	–	–	–	–	–
COc1cc2[nH]c(C)c(-c3ccc(Oc4ccc(C(F)(F)F)cc4)cc3)c(=O)c2cc1Cl	0.05	0.3	0.3	> 10000	0.03	–	1 mg/kg/day	–	–	–	–	–	–	–	–
COc1cc2[nH]c(C)c(-c3ccc(Oc4ccc(F)cc4)cc3)c(=O)c2cc1Cl	–	3.8	0.8	> 10000	< 1	–	>3 mg/kg/day	–	–	–	–	–	–	–	–
COc1cc2[nH]c(C)c(-c3ccc(Oc4ccccc4)cc3)c(=O)c2cc1F	8.5	43	40	> 10000	–	–	–	–	–	–	–	–	–	–	–
CCN(CC)CCCC(C)Nc1ccnc2cc(Cl)ccc12 (stereo unspecified) [CHLOROQUINE]	–	–	–	–	2.2	–	>64 mg/kg/day	–	–	–	–	–	–	inactive	–
COc1ccc2c(=O)c(-c3ccc(Oc4ccc(OC(F)(F)F)cc4)cc3)c(C)[nH]c2c1	2.3	3.4	1.7	> 10000	–	–	–	> 10000	Unstable	Unstable	–	–	–	–	–
COc1cc2[nH]c(C)c(-c3ccc(Oc4ccc(OC(F)(F)F)cc4)nc3)c(=O)c2cc1Cl	0.4	0.2	0.3	> 10000	0.3	–	>3 mg/kg/day	–	–	–	–	–	–	–	–
CCCCCCCc1c(C)[nH]c2cc(OC)c(Cl)cc2c1=O	0.8	2.3	1.4	–	–	–	–	> 10000	–	–	–	–	–	–	–
Cc1[nH]c2ccc(Cl)cc2c(=O)c1-c1ccc(Oc2ccc(OC(F)(F)F)cc2)nc1	1.5	6.1	3.6	> 10000	–	–	–	–	–	–	–	–	–	–	–
Cc1[nH]c2ccc(Cl)cc2c(=O)c1-c1ccc(Oc2ccc(OC(F)(F)F)cc2)cc1	2.3	5.6	3.2	> 10000	0.2	–	>3 mg/kg/day	> 10000	Stable	Stable	–	–	–	–	–
COc1cc2[nH]c(C)c(-c3ccc(Oc4cccc(OC(F)(F)F)c4)cc3)c(=O)c2cc1Cl	< 0.03	0.03	0.03	> 10000	> 3	–	>3 mg/kg/day	–	–	–	–	–	–	–	–
CCCCCCCc1c(C)nc2cc(OC)ccc2c1O	11	3.1	3.8	> 10000	–	–	inactive	> 10000	–	–	–	–	–	–	inactive
COc1cc2[nH]c(C)c(-c3ccc(Oc4ccc(OC(F)(F)F)cc4)cn3)c(=O)c2cc1Cl	0.2	0.5	0.4	> 10000	< 1	–	>3 mg/kg/day	–	–	–	–	–	–	–	–
COc1cc2[nH]c(C)c(-c3ccc(Oc4ccc(Cl)cc4)cc3)c(=O)c2cc1Cl	1.2	1.8	1.9	> 10000	0.05	–	>0.3 mg/kg/day	–	–	–	–	–	–	–	–
Cc1[nH]c2ccccc2c(=O)c1-c1ccc(Oc2ccc(OC(F)(F)F)cc2)nc1	4.3	5.8	3	> 10000	–	–	–	–	–	–	–	–	–	–	–
Cc1[nH]c2ccccc2c(=O)c1-c1ccc(Oc2ccccc2)cc1	7.2	12	8.4	> 10000	–	–	–	–	–	–	–	–	–	–	–
COc1cc2[nH]c(C)c(-c3ccc(Oc4ccc(OC(F)(F)F)c(F)c4)cc3)c(=O)c2cc1Cl	5.8	12	12	> 10000	–	–	–	–	–	–	–	–	–	–	–
COc1cc2[nH]c(C)c(-c3ccc(Oc4ccc(OC(F)(F)F)cc4)cc3)c(=O)c2cc1F	0.5	1.4	1.4	> 10000	0.05	–	–	> 10000	Stable	Stable	–	–	–	–	–
